Rtt109 Vps75 – inhibitors of Candida albicans Rtt109/Vps75 histone acetyltransferase | Q5AAJ8 | purified Rtt109/Vps75, ThioGlo CoA-SH fluorescence, 4 h | inhibition, % at 34.9 µM | hit rate 0.16% among 330,000 | AID 540336;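 active = inhibition of at least 50% in every replicate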
Target sequence (Q5AAJ8 whole entry, looked up): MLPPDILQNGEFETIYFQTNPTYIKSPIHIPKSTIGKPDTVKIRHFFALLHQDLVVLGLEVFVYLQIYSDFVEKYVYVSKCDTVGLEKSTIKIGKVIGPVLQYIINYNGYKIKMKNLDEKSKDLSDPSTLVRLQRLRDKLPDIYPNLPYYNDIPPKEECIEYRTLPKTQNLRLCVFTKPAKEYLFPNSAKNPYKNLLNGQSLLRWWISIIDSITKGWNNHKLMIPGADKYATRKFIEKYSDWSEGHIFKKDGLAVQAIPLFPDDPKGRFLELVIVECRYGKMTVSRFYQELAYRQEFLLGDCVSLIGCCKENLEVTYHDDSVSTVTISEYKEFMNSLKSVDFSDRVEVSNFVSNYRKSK
ERAP1 HTS inh – inhibitors of human ERAP1 aminopeptidase; Q9NZ08; hit rate 0.15% among 340,000; inhibition, % at 10.7 µM; AID 652197; recombinant ERAP1, Leu-AMC fluorescence, 60 min;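 active = mean replicate inhibition of at least 30%, or all replicates individually reaching that 30% level; inactive = mean below 30% and not every replicate reaching it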;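 note: 0% = neutral control wells and 100% = L-leucinethiol positive control wells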
S100A4 inh HTS – inhibitors of human S100A4 binding to myosin IIA peptide | P26447 | S100A4/TAMRA-MyoIIA peptide fluorescence polarization | inhibition, % at 10.7 µM | hit rate 0.14% among 360,000 | AID 652163;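 active = mean inhibition of at least 70% across replicates, with every replicate also reaching that level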
Target sequence (P26447 whole entry, looked up): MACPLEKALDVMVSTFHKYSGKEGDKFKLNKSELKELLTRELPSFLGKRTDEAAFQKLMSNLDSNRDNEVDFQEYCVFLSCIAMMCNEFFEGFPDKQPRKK
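System – human S100A4 monomer protein, biochemical binding assay · Buffer or medium – Calcium-containing HEPES buffer, pH 7.2 · Timing – 5 min between mix addition and reading · Also added – TAMRA-labelled myosin IIA heavy-chain peptide probe, 5 nM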
C2C12 statin – protects C2C12 myotubes from simvastatin toxicity; ATP luminescence, 48 h; scaled: DMSO 0, geranylgeraniol control 100; AID 602340; rescue of ATP level, % at 7.49 µM; hit rate 0.78% among 330,000;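 active = mean ATP rescue above about 67%, or every replicate alone reaching that limit, limit read from the data, passing the limit was not always enough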;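 note: myotubes were challenged with 10 µM simvastatin during compound exposure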
PGC1a acetyl inh – PGC1a acetylation modulation, inhibitor mode. U2OS PGC1a acetylation, AlphaScreen anti-acetyl-lysine; with virally co-expressed GCN5 acetyltransferase. inhibition, % at 15.6 µM. AID 651687. hit rate 0.17% among 350,000;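 active = every replicate shows inhibition of at least 40%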;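 note: 0% = neutral control wells and 100% = positive control wells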
Starred values were filed as active, the others as inactive; x = not tested or not shown; ! = repeats disagree. Rows were chosen to be rich in hits. Some 0.98% of all compounds tested hit in one or more screens of this group.

SMILES	Rtt109 Vps75	ERAP1 HTS inh	S100A4 inh HTS	C2C12 statin	PGC1a acetyl inh
COc1cccc2c1C(=N)c1c(O)c3c(c(O)c1C2=O)CC(O)(C(C)=O)CC3OC1CC(N)C(O)C(C)O1 (stereo not drawn)	-2.2	x	x	x	2.1
O=C(NCc1ccco1)C(c1ccccc1)N(Cc1cccnc1)C(=O)Cn1nnc2ccccc21 (stereo not drawn)	-5.2	x	x	-6.5	-3.8
O=C(CN1C2=NCCCN2c2ccccc21)c1ccc(Br)s1	0.5	x	x	114.6*	-17.1
CCCNC(=O)N1[C@H](C#N)[C@H](c2ccc(-c3cccnc3)cc2)[C@H]1CO	x	6.1	6.7	-11.0	14.6
CC(C)Nc1nc(NC(C)C)nc(N(C)n2cnnc2)n1	-0.7	x	x	98.3*	-7.3
C[C@H]1CN([C@@H](C)CO)C(=O)c2cc(NC(=O)CCCN(C)C)ccc2O[C@@H]1CN(C)Cc1ccc(Oc2ccccc2)cc1	x	4.1	-2.6	-16.1	-0.9
O=C(COC(=O)c1cnccn1)c1ccc([N+](=O)[O-])cc1	136.9*	-0.2	-7.3	8.5	x
CCOC(=O)c1cnc2ccc(OCC)cc2c1N1CCN(c2ccccc2)CC1	-23.6	x	x	80.7*	-24.1
Cc1cc(Br)c(OCc2ccc(C(=O)N/N=C/c3ccc[nH]3)cc2)c(Br)c1	-5.1	2.1	-28.3	-117.5	86.7*
C[C@H](O)C#Cc1cnc2c(c1)C(=O)N([C@@H](C)CO)C[C@@H](C)[C@H](CN(C)C(=O)Cc1ccccn1)O2	x	-1.0	12.6	-3.2	10.2
COc1ccccc1NC(=O)CCc1c(C)[nH]c(=O)c(C#N)c1C	-13.5	x	x	97.3*	11.7
Cc1cnc(C(=O)OCC(=O)c2ccc(-c3ccccc3)cc2)cn1	3.1	-2.2	0.2	1.5	12.6
C[C@H](CO)N1C[C@H](C)[C@H](CN(C)C)Oc2cc(C3=CCCC3)ccc2S1(=O)=O	x	-3.2	97.7*	3.8	x
CCC(=O)c1ccc(OCC(=O)NC2CCCC2)cc1	3.1	-1.7	-1.6	-4.4	-4.4
COc1ccc(C2C(C(C)=O)=C(O)C(=O)N2CCCn2ccnc2)cc1 (stereo not drawn)	-0.6	x	x	3.2	2.9
O=C(NCCC1=CCCCC1)C1COc2ccccc2O1 (stereo not drawn)	-14.1	x	x	146.3*	-3.0
COCC(=O)N1[C@@H]2c3ccc(/C=C/c4ccccc4)c(=O)n3C[C@H]1[C@H](CO)[C@H]2C(=O)N1CCOCC1	x	108.0*	9.7	19.9	x
CC1CCCN(C(=O)Cc2ccc(F)cc2)C1 (stereo not drawn)	2.2	x	x	-1.0	75.3*
O=C(Nc1ccc(F)cc1)N1CCCCN2[C@@H](CO)[C@H](c3ccc(C#Cc4ccccn4)cc3)[C@@H]2C1	x	4.8	-10.3	x	0.6
C[C@H](CO)N1C[C@H](C)[C@@H](CN(C)Cc2ccc(Oc3ccccc3)cc2)Oc2ccc(NC(=O)Cc3cn(C)c4ccccc34)cc2CC1=O	x	x	x	114.2*	-19.6
COc1ccc(CN(C)C[C@@H]2OCCCC[C@H](C)Oc3ccc(NC(=O)CCCN(C)C)cc3C(=O)N([C@H](C)CO)C[C@@H]2C)cc1	x	2.2	5.6	-37.8	1.0
N#C/C(=C\c1ccncc1)c1nc2c(s1)CCCC2	57.5*	5.2	-0.2	x	x
COCC(=O)Nc1ccc2c(c1)[C@H]1C[C@H](CC(=O)O)O[C@H](CO)[C@H]1O2	x	-0.3	4.1	-0.5	8.9
COc1ccc(-c2cc(C(F)(F)F)nc(S(=O)(=O)CCCC(=O)Nc3cccnc3Cl)n2)cc1OC	-3.9	49.5*	1.1	x	x
CCCN(C)C[C@@H]1OCCCC[C@@H](C)Oc2ccc(NC(=O)C3CCCCC3)cc2C(=O)N([C@H](C)CO)C[C@@H]1C	x	4.9	6.4	x	0.4
SMILES	Rtt109 Vps75	ERAP1 HTS inh	S100A4 inh HTS	C2C12 statin	PGC1a acetyl inh
CCCNC(=O)C[C@H]1C[C@H]2c3cc(NC(=O)Nc4ccccc4)ccc3O[C@H]2[C@@H](CO)O1	x	x	x	1.2	0.4
C#CCSc1nc(=O)c2cccnc2n1-c1ccc(C)cc1	6.1	-0.1	-3.8	132.0*	17.4
C#CCn1c(=NC(=O)c2ccc(Cl)s2)sc2cccc(OC)c21	-12.7	30.3*	1.8	1.2	-3.6
C[C@H]1CN([C@@H](C)CO)C(=O)CCCn2cc(nn2)CO[C@@H]1CN(C)Cc1cccc(C(F)(F)F)c1	x	-0.2	-5.9	-8.9	10.1
C[C@@H]1CN([C@H](C)CO)C(=O)Cc2cc(NC(=O)Nc3ccc(C(F)(F)F)cc3)ccc2O[C@@H]1CN(C)C(=O)Nc1ccc(F)cc1	x	2.7	-5.7	-35.5	-5.8
CC(C)(C)c1ccc(C(=O)NCCN2CCOCC2)cc1	-2.7	5.0	-4.6	x	64.8*
CC(C)C(=O)Nc1ccc2c(c1)C(=O)N(C)[C@H]1CC[C@H](CC(=O)Nc3cccc(F)c3)O[C@@H]1CO2	x	-1.3	78.5*	10.6	1.3
CC(C)CCCCCCCCCCCCC(=O)NCC(=O)NC1C(O)C(O)C(Nc2ncnc3nc[nH]c23)OC1C(O)CO (stereo not drawn)	11.2	x	x	x	95.9*
COCCCNc1ccn2nc(-c3ccccc3)cc2n1	x	1.6	-4.5	-0.3	x
CCOC(=O)c1c(-c2ccccc2)oc2ccc(OCC(=O)O)cc12	3.1	-1.7	-4.9	x	0.2
O=C(CCn1cccc1)NC1CCCc2ccccc21 (stereo not drawn)	10.7	x	x	152.4*	-0.3
C[C@H]1CN([C@@H](C)CO)C(=O)c2ccccc2-c2ccccc2CO[C@H]1CN(C)C(=O)Nc1cccc(Cl)c1Cl	x	-0.8	-11.8	x	-0.6
CC(C)NC(=O)Nc1ccc2c(c1)C(=O)N([C@@H](C)CO)C[C@H](C)[C@H](CN(C)Cc1ccccc1)O2	x	-2.5	9.2	77.0*	2.6
C[C@H](CO)N1C[C@H](C)[C@H](CN(C)C(=O)Nc2cccc3ccccc23)Oc2ccc(NS(=O)(=O)c3cccs3)cc2CC1=O	x	x	x	11.6	-1.3
Cc1ccccc1C(=O)NCCCNC(=O)c1ccco1	4.2	-0.1	-1.8	15.6	-1.5
CC1=CC(C)(C)[N+](C)=CN1c1ccccc1	-2.0	51.2*	-2.7	x	x
C[C@H]1CN([C@@H](C)CO)C(=O)Cc2cc(NC(=O)Cc3cn(C)c4ccccc34)ccc2O[C@H]1CN(C)Cc1ccc(Oc2ccccc2)cc1	x	x	x	48.3	-3.5
Cc1ccc(-n2cnc(=O)c3cccnc32)cc1	11.3	x	x	x	x
COc1ccc(-n2nnnc2SCC(=O)N2CCCc3ccccc32)cc1OC	-3.5	x	x	127.7*	-3.7
C/C(=N\NC(=O)CN1CCCCC1)c1cccc([N+](=O)[O-])c1	4.5	0.5	-3.2	x	x
Cc1cc(N2C(=O)C=CC2=O)c([N+](=O)[O-])cc1C	115.5*	x	x	-5.7	5.9
Cc1ccc(-c2cc(C(F)F)n3ncc(C(=O)Nc4c(C)nn(Cc5ccccc5Cl)c4C)c3n2)cc1	-1.7	x	x	79.8*	-5.9
CC(C)N1C(=O)CCC1C(=O)N1CCC(Cc2ccccc2)CC1 (stereo not drawn)	-4.1	2.0	3.7	131.6*	2.8
CC=Cc1ccc2n(c1=O)C[C@@H]1[C@@H](CO)[C@H](C(=O)NC3CCC3)[C@H]2N1Cc1ccncc1 (mixture of isomers)	x	1.4	10.6	x	3.8

Compound activity from PubChem.
